Assay results collected from several papers.
Each line is one published result; the experiments were not run side by side.
Organism: Micrococcus luteus
Observed: microbial growth

CN(C)[C@@H]1C(O)=C(C(N)=O)C(=O)[C@@]2(O)C(O)=C3C(=O)c4c(O)cccc4[C@@](C)(O)[C@H]3C[C@@H]12  MIC: 2 µg/mL
O=C(O)CN1C(=O)/C(=C/c2ccc(-c3ccc(N(c4ccccc4)c4ccccc4)cc3)cc2)SC1=S  MIC (broth dilution; ATCC10240): 0.98 µg/mL
CC1=NN(CNc2ccccn2)C(=O)C1=NNn1c(-c2ccccc2)nc2ccccc2c1=O  MIC (broth dilution; 24 h): 110 µM
O=C1NC(=S)N/C1=C\c1ccc(-c2ccc(N(c3ccccc3)c3ccccc3)cc2)c2ccccc12  MIC (broth dilution; ATCC10240): > 1000 µg/mL
C/C=C(\C)c1cc(O)c(C)c(OC(=O)c2c(C)cc(O)c(Cl)c2O)c1  MIC (broth dilution; ML01): 4 µg/mL
O=C1NC(=S)S/C1=C\c1ccc(-c2ccc(N(c3ccccc3)c3ccccc3)cc2)cc1  MIC (broth dilution; ATCC10240): 31.1 µg/mL
CC1=NN(CNC(=O)c2ccccn2)C(=O)C1=NNn1c(-c2ccccc2)nc2ccccc2c1=O  MIC (broth dilution; 24 h): 52 µM
CC1(C)S[C@@H]2[C@H](NC(=O)[C@H](N)c3ccccc3)C(=O)N2[C@H]1C(=O)O  MIC (broth dilution; ML01): 0.13 µg/mL
CC(=O)NCN1N=C(C)C(=NNn2c(-c3ccccc3)nc3ccccc3c2=O)C1=O  MIC (broth dilution; 24 h): 59.9 µM
C/C=C(\C)c1cc(OC(=O)c2c(C)c(Cl)c(O)c(Cl)c2O)c(C)c(O)c1C(=O)O  MIC (broth dilution; ML01): 64 µg/mL
